In assay [1] the test system is Mus musculus. Description: […] in C38 adenocarcinoma cell line when a dose of 25 mg/kg administered intravenously in mice. The format is functional, MC-38. As to conditions: route intravenous. The method in brief:
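C38 colon adenocarcinoma in hybrid BD F1 mice, 10 per test. A standard 3-mm³ tumour fragment was implanted sc. Drugs were given iv at the stated doses on D1 or on D2 + D9, following the Geran et al. NCI protocol.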

Assay [2] has as its system Mus musculus. Description: Antitumor activity against L1210 cells at a dose of 20 mg/kg administered intravenously to mice. It is filed as functional. As to conditions: route intravenous. An outline of the steps: (§1)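 P388 (10^6 cells) or L1210 (10^5 cells) leukemia was inoculated ip in mice at D0, followed by a single iv drug treatment on D1. Weight change was recorded. T/C % = median survival day of treated / controls × 100; survivors noted at D30; 10-15 mice per group.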

Assay [3] concerns Mus musculus. Description: Weight change in g when a dose of 5 mg/kg administered intraperitoneally to B16 melanoma infected mice. As to conditions: route intraperitoneal. The format is functional. The method in brief: (§2)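 Hybrid BDF1 mice were inoculated ip at D0 with 0.5 mL of B16 melanoma homogenate (1 g tumor in 10 mL physiological serum). Drug was given ip daily on days 1-9, with cis-platinum 0.5 mg/kg as positive control on the same schedule.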

The subject of assay [4] is Mus musculus. Description: Survivors at day 30 when a dose of 100 mg/kg administered intravenously to P388 (iv) to L1210 leukemia mice model. The format is functional.
The test system of assay [5] is Mus musculus. Description: Survivors at day 60 when a dose of 2.5 mg/kg to B16 melanoma infected when tested in 10 mice. It is filed as functional.
Assay [6] concerns Mus musculus. Description: Antitumor activity against C38 adenocarcinoma cells at a dose of 50 mg/kg administered intravenously on D1 to mice; tumor volume at D38 (T/C). It is filed as functional, MC-38. As to conditions: route intravenous. The method in brief:
(§3)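 Hybrid BD F1 mice, 10 per group, were implanted sc with a standard 3-mm3 C38 colon adenocarcinoma fragment. Drugs were given iv at the stated doses on D1 or on D2 + D9. Read-out was tumor size in treated versus control mice (T/C) at the day stated.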

The test system of assay [7] is Mus musculus. The assay can be described thus: Antitumor activity against C38 adenocarcinoma model at a dose of 25 mg/kg administered intravenously in mice; tumor volume at D38 (T/C). It is filed as functional. As to conditions: route intravenous. An outline of the steps: as §3
Assay [8] has as its system Mus musculus. Description: Median tumoral volume of C38 adenocarcinoma model when a dose of 100 mg/kg administered intravenously on D1 to mice. It is filed as functional. As to conditions: route intravenous. An outline of the steps:
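Geran protocol in hybrid BDF1 mice, 10 per test, implanted sc with a standard 3-mm³ fragment of C38 colon adenocarcinoma. Drug was given iv at the stated doses on D1, or on D2 + D9, and tumor growth was followed.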

Assay [9] relates to Mus musculus. Description: Median survival day in P388 leukemia model when a dose of 50 mg/kg administered intravenously to mice. The settings on record: route intravenous. The format is functional. The method in brief:
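P388 leukaemia in CDF1 hybrid mice, 10 per group. At D0, 10^6 viable cells were inoculated ip, followed by a single iv dose on D1. Weight change, median survival day, T/C (treated/control median survival × 100) and survivors at D30 were recorded.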

Assay [10] has as its system Mus musculus. The assay can be described thus: Antitumor activity against L1210 leukemia mice model at a dose of 20 mg/kg administered intravenously. It is filed as functional. The settings on record: route intravenous. The method in brief:
as §1

Assay [11] has as its system Mus musculus. The assay can be described thus: In vivo toxicity test on P388 cells at a dose of 100 mg/kg administered intravenously to P388 leukemia mice model. It is filed as functional. The settings on record: route intravenous. The method in brief: (§4)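 Mice (10 per group) were inoculated ip at D0 with 10^6 P388 leukemia cells and given a single iv dose at D1. Read-outs were weight change (g), median survival day, T/C % versus controls and survivors at D30.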

Assay [12] relates to Mus musculus. Description: Weight change in g when a dose of 50 mg/kg intravenous administration to P388 leukemia mice model. The format is functional. The method in brief:
as §4

Assay [13] deals with Mus musculus. Description: Weight change in g when a dose of 5 mg/kg administered intraperitoneally B16 melanoma infected mice. The format is functional. The settings on record: route intraperitoneal. The method in brief:
as §2

Assay [14] has as its system Mus musculus. Description: Survivors at day D38 when a dose of 100 mg/kg administered intravenously to C38 adenocarcinoma cell lines on D1 to mice; 10/10. The format is functional, MC-38. The settings on record: route intravenous. An outline of the steps:
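Hybrid BDF1 mice, 10 per test, were implanted sc with a standard 3-mm³ fragment of C38 colon adenocarcinoma. Drug was given iv either on D1 alone or on D2 and D9. Animals were followed per NCI (Geran) protocol.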

Assay [15] has as its system Mus musculus. Description: Weight change in g when a dose of 2.5 mg/kg administered intraperitoneally B16 melanoma infected mice. The settings on record: route intraperitoneal. It is filed as functional. An outline of the steps: as §2
In assay [16] the test system is Mus musculus. The assay can be described thus: Survivors at day 30 when a dose of 50 mg/kg administered intravenously to P388 leukemia mice model; 0/10. It is filed as functional. The settings on record: route intravenous.
The test system of assay [17] is Mus musculus. Description: Antitumor activity against C38 adenocarcinoma cells at a dose of 50 mg/kg administered intravenously to mice; tumor volume at D32 (T/C). The format is functional, MC-38. The settings on record: route intravenous. The method in brief:
as §3

Assay [18] relates to Mus musculus. The assay can be described thus: Survivors at day 30 when a dose of 40 mg/kg to P388 leukemia model; 1/10. It is filed as functional.
Assay [19] relates to Mus musculus. Description: Weight change in g when a dose of 10 mg/kg administered intraperitoneally B16 melanoma infected mice. It is filed as functional. As to conditions: route intraperitoneal. The method in brief:
as §2

Assay [20] has as its system Mus musculus. The assay can be described thus: Survivors at day 60 when a dose of 5 mg/kg to B16 melanoma infected mice; 3/10.
Assay [21] relates to Mus musculus. The assay can be described thus: Median survival day in B16 melanoma cell line when a dose of 10 mg/kg administered intraperitoneally to mice. It is filed as functional. As to conditions: route intraperitoneal. The method in brief:
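B16 melanoma in hybrid BD F1 mice. At D0 each mouse was inoculated ip with 0.5 mL of homogenate made from 1 g of tumour in 10 mL of physiological serum. Compounds were given ip daily at the stated doses for 9 days (D1-9), with cis-platinum 0.5 mg/kg under the same schedule as positive control.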

Assay [22] relates to Mus musculus. The assay can be described thus: Median survival day in P388 leukemia model when a dose of 40 mg/kg administered intraperitoneally. It is filed as functional. The settings on record: route intraperitoneal. The method in brief: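 P388 leukaemia in CDF1 hybrid mice, 10 per group. At D0, 10^6 viable cells were inoculated ip, followed by a single ip dose of drug in distilled water on D1. Weight change, median survival day, T/C (treated/control median survival × 100) and survivors at D30 were recorded. Controls were 20 mice.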

Assay [23] has as its system Mus musculus. Description: Antitumor activity against P388 leukemia in mice at a dose of 1.25 mg/kg administered intraperitoneally for 5 days. It is filed as functional. As to conditions: route intraperitoneal. The method in brief: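 CDF1 hybrid male or female mice, 10 per group, were inoculated ip with 10^6 viable P388 cells on day 0. Drugs in distilled water were given ip (0.1 mL/10 g body weight) daily D1-5. Vehicle, 5-fluorouracil and BD 84 were given the same way. T/C = median survival day of treated / controls × 100; T/C > 128% was significant; cures counted at D60.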

The subject of assay [24] is Mus musculus. Description: Weight change in g when a dose of 2.5 mg/kg administered intraperitoneally in B-16 melanoma infected mice. The format is functional. As to conditions: route intraperitoneal. An outline of the steps:
as §2

Assay [25] relates to Mus musculus. Description: Antitumor activity against P388 leukemia in mice at a dose of 30 mg/kg administered intraperitoneally for 5 days. It is filed as functional, organism-based. On the set-up: dose 30 mg/kg. An outline of the steps:
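CDF1 hybrid male or female mice, 10 per group, were inoculated ip on day 0 with 10^6 viable P388 leukemia cells. Drug in distilled water was given ip (0.1 mL/10 g body weight) daily on days 1-5, with vehicle, 5-fluorouracil and BD 84 controls given the same way. T/C = median survival of treated/controls × 100; T/C > 128% counted as significant.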

Molecules are shown by their SMILES.

The molecule `Cc1cnc(NCCCN(C)C)c2c3cc(O)ccc3n(C)c12` displayed a Median tumoral volume with Mus musculus [1] of 0 cm*3. The same molecule had a T/C in the assay with Mus musculus [2] of 157%. This molecule also showed a Weight change with Mus musculus [3] of -0.2 g. The Survivors in the assay with Mus musculus [4] turned out to be 4; in the assay on Mus musculus [5], 0. In addition, the Tumor volume in the assay with Mus musculus [6] came out at 30%; with Mus musculus [7] it was 0%.
With `CCN(CC)CCCNc1ncc(C)c2c1c1cc(O)ccc1n2C`, the Median tumoral volume with Mus musculus [8] came out at 3.24 cm*3. The molecule also yielded a Median survival day in the assay on Mus musculus [9] of 19. Moreover, the T/C is 132% with Mus musculus [10] and 223% in the assay with Mus musculus [11]. For the same molecule, the Weight change is listed as -0.7 g in the assay with Mus musculus [12], 0.2 g in the assay on Mus musculus [13], 0.6 g in the assay on Mus musculus [15] and -1 g with Mus musculus [19]. Besides, the Survivors in the assay with Mus musculus [14] was determined as 10; with Mus musculus [16] it was 0; in the assay on Mus musculus [18], 1; with Mus musculus [20], 3. Besides, the Tumor volume in the assay with Mus musculus [17] is 18%.
Turning to `CCN(CC)CCCNc1[nH]cc(C)c2nc3ccc(O)cc3c1-2`, the figures for the Median survival day in the assay with Mus musculus [21] and with Mus musculus [22] were 56.25 and 15.9, respectively. For the same molecule, the T/C is 153% with Mus musculus [23] and “Toxic” in the assay on Mus musculus [25]. Besides, the Weight change in the assay on Mus musculus [24] worked out at 3.6 g.

By T/C is commonly meant the result in the treated group divided by that in the control group, in per cent.

For the origin of these results see ChEMBL document CHEMBL1124035, “1-Amino-substituted 4-methyl-5H-pyrido[4,3-b]indoles (gamma-carbolines) as tricyclic analogues of ellipticines: a new class of antineoplastic agents” (1988).
